ChEMBL document CHEMBL1152825, “Pseudomonas aeruginosa may accumulate drug resistance mechanisms without losing its ability to cause bloodstream infections” (2007)
In brackets after ≈: the same amount, converted by molar mass.

Experiments:
Type in all cases: functional
[1] = system: Pseudomonas aeruginosa; test: Antibacterial activity against beta-lactams resistant Pseudomonas aeruginosa isolate expressing MexXY-OprM pump by macrodilution technique
Procedure, shortened: (§1)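 MICs by agar macrodilution on Mueller-Hinton agar with calibrated divalent cations. Isolates were graded susceptible, intermediate or resistant by CLSI breakpoints. Resistance was defined as a ≥fourfold MIC rise over reference strain PAO1. Resistance mechanisms were assigned by RT-PCR (PAO1-derived overexpressing mutants as controls) and gene complementation.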

[2] = system: Pseudomonas aeruginosa; test: Antibacterial activity against beta-lactams resistant OprD-deficient Pseudomonas aeruginosa isolate by macrodilution technique; procedure, shortened: as §1
[3] = system: Pseudomonas aeruginosa; test: Antibacterial activity against beta-lactams resistant Pseudomonas aeruginosa isolate expressing PSE-1, MexXY-OprM pump by macrodilution technique; procedure, shortened: as §1
[4] = system: Pseudomonas aeruginosa; test: Antibacterial activity against beta-lactams resistant Pseudomonas aeruginosa isolate expressing AmpC, MexXY-OprM pump by macrodilution technique; procedure, shortened: as §1
[5] = system: Pseudomonas aeruginosa; test: Antibacterial activity against wild type Pseudomonas aeruginosa PAO1 by macrodilution technique
Procedure, shortened: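 Wild-type reference strain PAO1. MIC by agar macrodilution on Mueller-Hinton agar with calibrated divalent cations. It served as the baseline for defining a ≥fourfold MIC increase in clinical isolates, and as the expression reference in RT-PCR.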

[6] = system: Pseudomonas aeruginosa; test: Antibacterial activity against Pseudomonas aeruginosa clinical isolates assessed as resistant rate by macrodilution technique
[7] = system: Pseudomonas aeruginosa; test: Antibacterial activity against beta-lactams resistant Pseudomonas aeruginosa isolate expressing AmpC by macrodilution technique; procedure, shortened: as §1
[8] = system: Pseudomonas aeruginosa; test: Antibacterial activity against Pseudomonas aeruginosa clinical isolate by macrodilution technique
[9] = system: Pseudomonas aeruginosa; test: Antibacterial activity against beta-lactams resistant Pseudomonas aeruginosa isolate expressing MexAB-OprM pump by macrodilution technique; procedure, shortened: as §1
[10] = system: Pseudomonas aeruginosa; test: Antibacterial activity against Pseudomonas aeruginosa clinical isolates assessed as susceptible rate by macrodilution technique
[11] = system: Pseudomonas aeruginosa; test: Antibacterial activity against MexXY-OprM pump-independent aminoglycoside-resistant Pseudomonas aeruginosa isolate by macrodilution technique
Procedure, shortened: as §1, with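 “Bloodstream P. aeruginosa isolates from patients in six French teaching hospitals (1999–2004). MICs” for “MICs”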

[12] = system: Pseudomonas aeruginosa; test: Antibacterial activity against aminoglycoside-resistant Pseudomonas aeruginosa isolate expressing AAC(6')-1, ANT(2'')-1 by macrodilution technique
Procedure, shortened: as §1, with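 “Bloodstream P. aeruginosa isolates from patients in six French teaching hospitals (1999–2004). MICs” for “MICs”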

[13] = system: Pseudomonas aeruginosa; test: Antibacterial activity against aminoglycoside-resistant Pseudomonas aeruginosa isolate expressing MexXY-OprM pump, AAC(3')-1 by macrodilution technique
Procedure, shortened: as §1, with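 “Bloodstream P. aeruginosa isolates from patients in six French teaching hospitals (1999–2004). MICs” for “MICs”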

[14] = system: Pseudomonas aeruginosa; test: Antibacterial activity against aminoglycoside-resistant Pseudomonas aeruginosa isolate expressing ANT(2'')-1 by macrodilution technique
Procedure, shortened: as §1, with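 “Bloodstream P. aeruginosa isolates from patients in six French teaching hospitals (1999–2004). MICs” for “MICs”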

[15] = system: Pseudomonas aeruginosa; test: Antibacterial activity against aminoglycoside-resistant Pseudomonas aeruginosa isolate expressing AAC(6')-1 by macrodilution technique
Procedure, shortened: as §1, with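 “Bloodstream P. aeruginosa isolates from patients in six French teaching hospitals (1999–2004). MICs” for “MICs”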

[16] = system: Pseudomonas aeruginosa; test: Antibacterial activity against aminoglycoside-resistant Pseudomonas aeruginosa isolate expressing MexXY-OprM pump, ANT(2'')-1 by macrodilution technique
Procedure, shortened: as §1, with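 “Bloodstream P. aeruginosa isolates from patients in six French teaching hospitals (1999–2004). MICs” for “MICs”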

[17] = system: Pseudomonas aeruginosa; test: Antibacterial activity against aminoglycoside-resistant Pseudomonas aeruginosa isolate expressing MexXY-OprM pump, AAC(6')-1 by macrodilution technique
Procedure, shortened: as §1, with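 “Bloodstream P. aeruginosa isolates from patients in six French teaching hospitals (1999–2004). MICs” for “MICs”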

[18] = system: Pseudomonas aeruginosa; test: Antibacterial activity against aminoglycoside-resistant Pseudomonas aeruginosa isolate expressing MexXY-OprM pump, AAC(6')-1, ANT(2'')-1 by macrodilution technique
Procedure, shortened: as §1, with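 “Bloodstream P. aeruginosa isolates from patients in six French teaching hospitals (1999–2004). MICs” for “MICs”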

[19] = system: Pseudomonas aeruginosa; test: Antibacterial activity against wild type Pseudomonas aeruginosa isolate by macrodilution technique; procedure, shortened: as §1
[20] = system: Pseudomonas aeruginosa; test: Antibacterial activity against aminoglycoside-resistant Pseudomonas aeruginosa isolate expressing MexXY-OprM pump, AAC(6')-1, AAC(3')-1 by macrodilution technique
Procedure, shortened: as §1, with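 “Bloodstream P. aeruginosa isolates from patients in six French teaching hospitals (1999–2004). MICs” for “MICs”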

[21] = system: Pseudomonas aeruginosa; test: Antibacterial activity against aminoglycoside-resistant Pseudomonas aeruginosa isolate expressing MexXY-OprM pump by macrodilution technique
Procedure, shortened: as §1, with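 “Bloodstream P. aeruginosa isolates from patients in six French teaching hospitals (1999–2004). MICs” for “MICs”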

[22] = system: Pseudomonas aeruginosa; test: Antibacterial activity against beta-lactams resistant Pseudomonas aeruginosa isolate expressing AmpC, MexXY-OprM pump, TEM-2 by macrodilution technique; procedure, shortened: as §1
[23] = system: Pseudomonas aeruginosa; test: Antibacterial activity against beta-lactams resistant Pseudomonas aeruginosa isolate expressing PSE-1 by macrodilution technique; procedure, shortened: as §1
[24] = system: Pseudomonas aeruginosa; test: Antibacterial activity against beta-lactams resistant Pseudomonas aeruginosa isolate expressing AmpC, PSE-1, MexXY-OprM pump by macrodilution technique; procedure, shortened: as §1
[25] = system: Pseudomonas aeruginosa; test: Antibacterial activity against beta-lactams resistant Pseudomonas aeruginosa isolate expressing MexAB-OprM pump, MexXY-OprM pump by macrodilution technique; procedure, shortened: as §1
[26] = system: Pseudomonas aeruginosa; test: Antibacterial activity against beta-lactams resistant Pseudomonas aeruginosa isolate expressing AmpC, MexAB-OprM pump, MexXY-OprM pump by macrodilution technique; procedure, shortened: as §1
[27] = system: Pseudomonas aeruginosa; test: Antibacterial activity against beta-lactams resistant Pseudomonas aeruginosa isolate expressing AmpC, MexAB-OprM pump by macrodilution technique
Procedure, shortened: as §1, with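 “Bloodstream P. aeruginosa isolates from patients in six French teaching hospitals (1999–2004). MICs” for “MICs”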

[28] = system: Pseudomonas aeruginosa; test: Antibacterial activity against beta-lactams resistant Pseudomonas aeruginosa isolate expressing MexXY-OprM pump, TEM-2 by macrodilution technique; procedure, shortened: as §1
[29] = system: Pseudomonas aeruginosa; test: Antibacterial activity against beta-lactams resistant Pseudomonas aeruginosa isolate expressing OXA2 by macrodilution technique; procedure, shortened: as §1

| Compound | MIC [1] [µg/mL] | MIC [2] [µg/mL] | MIC [3] [µg/mL] | MIC [4] [µg/mL] | MIC [5] [µg/mL] | Activity [6] [%] | MIC50 [8] [µg/mL] | MIC90 [8] [µg/mL] | Activity [10] [%] | MIC [11] [µg/mL] | MIC [12] [µg/mL] | MIC [13] [µg/mL] | MIC [14] [µg/mL] | MIC [15] [µg/mL] | MIC [16] [µg/mL] | MIC [17] [µg/mL] | MIC [18] [µg/mL] | MIC [19] [µg/mL] | MIC [20] [µg/mL] | MIC [21] [µg/mL] | further results |
| --- | --- | --- | --- | --- | --- | --- | --- | --- | --- | --- | --- | --- | --- | --- | --- | --- | --- | --- | --- | --- | --- |
| C[C@@H](O)[C@H]1C(=O)N2C(C(=O)O)=C(SCCNC=N)C[C@H]12 [IMIPENEM ANHYDROUS] | 8 (≈ 26.7 µM) | 8 (≈ 26.7 µM) | 64 (≈ 214 µM) | 16 (≈ 53.4 µM) | 1 (≈ 3.34 µM) | 10.8 | 2 (≈ 6.68 µM) | 16 (≈ 53.4 µM) | 82.5 | – | – | – | – | – | – | – | – | – | – | – | MIC [7]: 8 µg/mL (≈ 26.7 µM); MIC [9]: 4 µg/mL (≈ 13.4 µM) |
| CCN[C@@H]1C[C@H](N)[C@@H](O[C@H]2OC(CN)=CC[C@H]2N)[C@H](O)[C@H]1O[C@H]1OC[C@](C)(O)[C@H](NC)[C@H]1O [NETILMICIN] | – | – | – | – | 4 (≈ 8.41 µM) | 15 | 8 (≈ 16.8 µM) | 32 (≈ 67.3 µM) | 56.7 | 16 (≈ 33.6 µM) | > 128 | 16 (≈ 33.6 µM) | 8 (≈ 16.8 µM) | > 128 | 16 (≈ 33.6 µM) | > 128 | > 128 | 4 (≈ 8.41 µM) | > 128 | 16 (≈ 33.6 µM) | – |
| CC1(C)S[C@@H]2[C@H](NC(=O)[C@H](C(=O)O)c3ccsc3)C(=O)N2[C@H]1C(=O)O [TICARCILLIN] | 16 (≈ 41.6 µM) | 16 (≈ 41.6 µM) | > 256 | 128 (≈ 333 µM) | 16 (≈ 41.6 µM) | 10.8 | 32 (≈ 83.2 µM) | 256 (≈ 666 µM) | 77.5 | – | – | – | – | – | – | – | – | 16 (≈ 41.6 µM) | – | – | MIC [22]: > 256 µg/mL; MIC [23]: > 256 µg/mL; MIC [24]: > 256 µg/mL; MIC [25]: 128 µg/mL (≈ 333 µM); MIC [26]: 128 µg/mL (≈ 333 µM); MIC [27]: 128 µg/mL (≈ 333 µM); MIC [28]: > 256 µg/mL; MIC [29]: 128 µg/mL (≈ 333 µM); MIC [7]: 64 µg/mL (≈ 166 µM); MIC [9]: 128 µg/mL (≈ 333 µM) |
| NC[C@H]1O[C@H](O[C@H]2[C@H](O)[C@@H](O[C@H]3O[C@H](CO)[C@@H](O)[C@H](N)[C@H]3O)[C@H](N)C[C@@H]2N)[C@H](N)C[C@@H]1O [TOBRAMYCIN] | – | – | – | – | 0.5 (≈ 1.07 µM) | 21.7 | 1 (≈ 2.14 µM) | > 64 | 77.5 | 2 (≈ 4.28 µM) | 64 (≈ 137 µM) | 2 (≈ 4.28 µM) | 16 (≈ 34.2 µM) | 32 (≈ 68.4 µM) | > 64 | > 64 | 64 (≈ 137 µM) | 1 (≈ 2.14 µM) | > 64 | 2 (≈ 4.28 µM) | – |
| GENTAMICIN | – | – | – | – | 2 | 25 | 4 | 128 | 53.3 | 8 | 128 | 128 | > 128 | 128 | 128 | 128 | 128 | 4 | 128 | 8 | – |
